Source: PubChem BioAssay
dFosB act – enhances mouse delta FosB homodimer DNA binding; P13346; purified delta FosB, TAMRA-CDK5 oligo fluorescence polarization; percent of positive-control signal above neutral wells; activation, % at 25 µM; actives 0.99% (n = 340,000); AID 493131;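 active = mean activation above about 17%, with every replicate also reaching it, limit read from the data, passing the limit was not always enough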
SR-BI uptake up – SR-BI HDL lipid transfer activation. activation, % at 12.5 µM. actives 0.096% (n = 320,000). CHO ldlA[mSR-BI] cells, DiI-HDL uptake fluorescence, 3 h; 100 = double the neutral-control signal. AID 504775;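 active = mean replicate activation of at least 60% and every replicate at or above 60%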;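 also: 0% = median plate neutral-control signal and 100% = twice that signal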
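Material: SR-BI-overexpressing, LDLR-lacking CHO cells; schedule: compound exposure 3 h, 37 °C; reagent: DiI-labelled HDL at 10 µg/mL final; technique: bottom-read fluorescence, 550/595 nm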
CDK5 p35 inh – CDK5/p35 (human) kinase inhibition | inhibition, % at 10 µM | AID 488839 | actives 0.01% (n = 330,000) | Recombinant CDK5/p35, ADP-Glo luminescence, 60 min;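 active = highest replicate inhibition of at least 50% and at least 75% of replicates reaching 50%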;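 also: plate controls were DMSO neutral control for no effect and GW8510 at 10 µM for full effect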
Target sequence (Q00535 whole entry, looked up): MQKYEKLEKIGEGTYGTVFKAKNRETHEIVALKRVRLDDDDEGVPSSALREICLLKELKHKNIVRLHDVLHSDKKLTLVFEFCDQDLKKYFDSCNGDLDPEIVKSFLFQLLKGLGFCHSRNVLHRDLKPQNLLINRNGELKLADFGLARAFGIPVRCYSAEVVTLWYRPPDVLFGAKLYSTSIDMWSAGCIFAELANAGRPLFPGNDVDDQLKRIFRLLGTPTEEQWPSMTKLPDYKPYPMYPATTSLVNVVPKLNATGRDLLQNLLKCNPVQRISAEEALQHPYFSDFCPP
Target sequence (Q15078 whole entry, looked up): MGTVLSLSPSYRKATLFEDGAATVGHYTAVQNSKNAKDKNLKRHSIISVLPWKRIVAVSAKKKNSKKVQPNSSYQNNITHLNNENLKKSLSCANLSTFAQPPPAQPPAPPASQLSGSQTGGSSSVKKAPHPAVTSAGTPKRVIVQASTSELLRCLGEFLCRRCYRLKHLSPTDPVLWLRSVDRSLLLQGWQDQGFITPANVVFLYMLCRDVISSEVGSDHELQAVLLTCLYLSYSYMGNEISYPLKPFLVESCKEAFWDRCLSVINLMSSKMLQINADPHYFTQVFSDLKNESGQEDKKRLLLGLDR
NSD2 inh – blocks human histone methyltransferase NSD2 | O96028 | NSD2 peptide methylation, AlphaScreen, 120 min | inhibition, % at 12.5 µM | actives 0.54% (n = 310,000) | AID 743445
Dyrk1A ADPGlo – inhibitors of rat Dyrk1A kinase | ADP-Glo luminescence, NFATc1 peptide | Q63470 | inhibition, % at 12.5 µM | actives 0.43% (n = 310,000);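 also: plate controls were vehicle with enzyme for no effect and no enzyme for full effect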
SR-BI HDL uptake – blocks mouse SR-BI lipid uptake from DiI-HDL; ldlA[mSR-BI] CHO cells, DiI-HDL uptake fluorescence, 3 h; inhibition, % at 12.5 µM; actives 0.96% (n = 320,000);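 active = mean replicate inhibition of at least 70% and a set share of replicates each scoring 70 or more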;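 also: 0% = median of neutral control wells and 100% = median of positive control wells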
ADP-Glo artifact – ADP-Glo luciferase interference, Dyrk1A counter-screen; shares compounds with Dyrk1A ADPGlo; ADP-Glo luciferase artifact assay, no Dyrk1A, luminescence; AC50, µM (top dose mostly 12 µM), inactives show at the top dose activity change, negative = inhibition; 1,300 tested, under 10 active; AID 588348;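 active = fitted half-maximal dose AC50 no more than ten times the top valid tested dose, with luminescence dropping as dose rises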
* hit, by the source's call; / = no result given. Only some compounds are listed: those with a hit (about 2.5% of all), similar ones and a draw of the others. Rule as the data show it, unless noted: active = inhibition above about 50%; inactive = the rest.

SMILES	dFosB act	SR-BI uptake up	CDK5 p35 inh	NSD2 inh	Dyrk1A ADPGlo	SR-BI HDL uptake	ADP-Glo artifact
COc1ccc(NC(=O)Nc2ccccc2F)cc1	-5.9	-24.8	-1.5	-0.8	0.4	24.8	/
CO/N=C/C(C#N)=C/c1ccc(OC)cc1	-3.6	-23.1	1.7	-0.7	-0.3	23.1	/
O=C(NN1C(=O)/C(=C/c2ccc(O)c([N+](=O)[O-])c2)SC1=S)c1ccccc1Cl	-3.2	8.0	2.0	15.3	74.0*	-8.0	9.8%
O=C(O)c1cc(N=Cc2c(O)c3ccccc3oc2=O)ccc1O	-9.1	18.3	1.0	3.2	82.5*	-18.3	9.4%
C=CC(C)(C)c1c(O)c(CC=C(C)C)c(O)c2c(=O)c3ccc(O)c(O)c3oc12	-10.0	-122.6	0.4	/	98.6*	122.6*	8.1%
CCC(C)NC(=S)N(Cc1cc2cc(C)ccc2n2nnnc12)CC(C)(C)NC(C)C (stereo unspecified)	1.2	29.3	-0.3	-1.4	/	-29.3	/
Oc1ccc(-c2nccc(-c3cccs3)n2)cc1	-16.8	-15.0	1.8	2.3	61.2*	15.0	4.7%
CC(C)NC(=O)C1(C)CCN1C(=O)c1c(F)cccc1F (stereo unspecified)	/	/	/	5.4	/	/	/
CCc1cc2ccc(C)cc2nc1SCC(=O)Nc1cc(C)on1	-6.9	-27.7	2.1	-2.3	/	27.6	/
CCCCCn1cnc2c(=S)nc(N)[nH]c21	-1.2	9.5	2.8	22.6	6.0	-9.5	/
C/C(=N/NC(=O)c1ccc(C)s1)c1cccnc1	-6.2	18.2	2.8	-1.9	5.8	-18.2	/
Cc1cc(C)c(CN2CCN(C(=O)Cn3ccc(N)nc3=O)CC2)c(C)c1	-3.8	-8.0	-0.1	/	50.1*	8.0	7.7%
Cc1ncc(CO)c(/C=N/Nc2ccc(C(F)(F)F)cn2)c1O	-6.9	0.2	3.1	5.1	50.3*	-0.2	8.6%
CC(Sc1nc2ccccc2c(=O)n1CC1CCCO1)C(=O)N(C)c1ccccc1 (stereo unspecified)	-15.3	5.8	-0.4	1.0	2.8	-5.8	/
N#CCCCC1(CCCC#N)OCCO1	6.4	4.9	-0.1	0.7	8.2	-4.9	/
O=C(Nc1ccccc1Cl)c1csc(-c2cccnc2)n1	-28.4	-1.9	1.3	-2.5	74.9*	1.9	11.4%
CC(C)[C@H](NC(=O)C1CCN(S(=O)(=O)c2ccccc2)CC1)C(=O)NCc1ccccc1	13.6	9.4	0.1	-1.7	-0.1	-9.4	/
O=C(N/N=C/c1cccc(O)c1)N/N=C/c1cccc(O)c1	-13.9	-11.4	-1.3	-0.5	53.7*	11.4	7.7%
Cc1noc(NS(=O)(=O)c2ccc(NC(=O)c3oc4ccc(Cl)cc4c3C)cc2)c1C	11.8	19.5	-2.2	1.0	64.3*	-19.5	10.2%
CC(=NCc1cccnc1)C1=C(O)c2ccccc2C1=O	-13.0	-2.5	3.8	-2.0	51.2*	2.5	8.7%
Cc1nc2c(c3c1[nH]c1ccccc13)C(=O)CC(C)(C)C2	-3.4	-20.4	1.3	-22.5	85.0*	27.8	9.9%
CCCCNC(=S)Nc1ccc2cn[nH]c2c1	-3.2	12.5	3.0	-0.2	80.7*	-12.5	-2.0%
O=C(CN1C(=O)CNC1=O)Nc1cc(Cl)cc(Cl)c1	-10.0	5.9	1.8	-1.1	-0.4	-5.9	/
COc1cc(-c2cn(S(=O)(=O)c3cccc4nsnc34)nc2N)cc(OC)c1OC	1.5	-25.5	1.2	14.8	82.5*	25.5	10.2%
CCN(CC)CCCNC(=O)c1cc2c(=O)n(C)c3ccccc3c2n1C	-17.0	-43.8	-4.7	/	56.7*	43.8	7.1%
CC(=O)c1cccc(NC(=O)Nc2cccs2)c1	-0.4	-20.2	1.8	-1.9	53.1*	20.2	10.2%
CCOc1ccc(NC(=O)C2CCN(S(=O)(=O)CC)CC2)cc1	-3.3	2.2	-5.9	2.1	0.8	-2.2	/
C[C@@H]1O[C@@H](OC[C@H]2O[C@@H](Oc3cc(O)c4c(=O)cc(-c5ccc(O)c(O)c5)oc4c3)[C@H](O)[C@@H](O)[C@@H]2O)[C@H](O)[C@H](O)[C@H]1O	11.8	-10.7	-0.9	/	58.6*	10.7	13.4%
